# In PMC11342948 (International Journal of Nanomedicine, 2024):
# Columns and labels:
# MPTP-induced PD model [1] = assay: Behavioral assays; format: in vivo, C57BL/6J mice
# In short: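 Male C57BL/6J mice (8 weeks, 22–25 g), 12 per cohort, given MPTP 30 mg/kg/day i.p. in 0.9% saline for 5 days, with daily i.v. test compound (13 mg/kg, free or liposomal), L-Dopa 4.95 mg/kg or saline. On day 16: 10-min video-tracked open field (50 cm box, 30×30 cm centre) and vertical pole descent (1.5 cm × 55 cm, head up; T-turn, T-total). n=8, mean ± SD.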
# MPTP-induced PD model [2] = assay: Tyrosine hydroxylase immunohistochemical staining; format: in vivo, C57BL/6J mice
# In short: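 In the same MPTP model (30 mg/kg/day i.p., 5 days; daily i.v. test compound), perfused brains were cut into 5 μm coronal sections. These were incubated with rabbit polyclonal anti-TH (1:400, PBS) overnight at 4°C, then HRP secondary (1:200), with DAB detection. Striatal TH fiber immunoreactivity was quantified by image analysis. TH-positive neurons were counted in every sixth section through the substantia nigra.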
# MPTP-induced PD model [3] = assay: Oxidative stress assay in the striatum; format: in vivo, C57BL/6J mice; conditions: vs MPTP cohort
# In short: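 The MPTP mouse model used male C57BL/6J mice given 30 mg/kg/day i.p. for 5 days, with daily i.v. test compound at 13 mg/kg. After day-16 behaviour and perfusion, striatum was homogenised in 1% triton (1 g/9 mL) and spun at 15294 g, 4°C, 10 min. SOD, GSH-PX and MDA in the supernatant were measured with commercial kits per the manufacturer.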
# MPTP-induced PD model [4] = assay: Dopamine and its metabolites in the striatum; format: in vivo, C57BL/6J mice; conditions: for dopamine levels: L-Dopa 4.95 mg/kg, ECH 13 mg/kg
# [5] = Evans blue BBB integrity test; format: in vivo, mice; conditions: Evans blue 50 mg/kg intravenously, 30 minutes
# bEnd.3 monolayer = assay: In vitro BBB penetration, transwell model; conditions: 2 μg/mL
# [6] = open-field test, day 16, vs MPTP-treated mice
# [7] = pole test, day 16, vs MPTP-treated cohort
compound,measurement,setting,value
"N[C@@H](Cc1ccc(O)c(O)c1)C(=O)O [L-Dopa, levodopa]",average speed,MPTP-induced PD model [1]; [6],increased
same,movement within the central area,MPTP-induced PD model [1]; [6],significantly improved
same,percentage of time spent in the center,MPTP-induced PD model [1]; [6],increased
same,time spent immobile,MPTP-induced PD model [1]; [6],decreasing
same,total distance traveled,MPTP-induced PD model [1]; [6],increased
same,T-total,MPTP-induced PD model [1]; [7],significantly reduced
same,T-turn,MPTP-induced PD model [1]; [7],significantly reduced
same,MPTP-induced reduction in TH immunoreactivity in the striatum,MPTP-induced PD model [2]; striatum,effectively counteracted
same,TH-positive neuron counts in the substantia nigra,MPTP-induced PD model [2]; substantia nigra,partially restored
same,GSH-PX levels,MPTP-induced PD model [3],significantly elevated
same,MDA levels,MPTP-induced PD model [3],reducing
same,SOD levels,MPTP-induced PD model [3],significantly elevated
same,"DOPAC levels, increase compared to the MPTP cohort",MPTP-induced PD model [4],1.59 fold
same,"HVA levels, increase compared to the MPTP cohort",MPTP-induced PD model [4],1.63 fold
same,dopamine levels,MPTP-induced PD model [4]; MPTP 30 mg/kg i.p. five days,1.27 ± 0.09 ng/mg of wet striatum tissue
Echinacoside [Free ECH],neuroprotection (TH immunohistochemistry),MPTP-induced PD model [2]; compared to the MPTP cohort / other treatments,did not provide significant neuroprotection
same,dopamine levels,MPTP-induced PD model [4]; MPTP 30 mg/kg i.p. five days,1.27 ± 0.36 ng/mg of wet striatum tissue
"CN1CC=C(c2ccccc2)CC1 [MPTP, 1-methyl-4-phenyl-1,2,3,6-tetrahydropyridine]","dopamine levels, reduction compared to the control",MPTP-induced PD model [4]; MPTP 30 mg/kg i.p. five days,2.65 fold
same,dopamine levels,MPTP-induced PD model [4]; MPTP 30 mg/kg i.p. five days,0.95 ± 0.15 ng/mg of wet striatum tissue
same,BBB integrity (Evans blue levels in brain tissue),[5],did not compromise BBB integrity
O=C([O-])c1ccccc1-c1c2ccc(=O)cc-2oc2cc([O-])ccc12.[Na+].[Na+] [fluorescein sodium],apparent permeability coefficient,bEnd.3 monolayer,6.92 ± 3.92×10^−6 cm/s
